Assay results published in ChEMBL document CHEMBL1275265, “Synthesis and biological evaluation of N-antipyrine-4-substituted amino-3-chloromaleimide derivatives” (Eur J Med Chem, 2010).
Converted amounts (≈) assume the structure as drawn. The source made the active and inactive calls. The calls are words filed in the database; no cut-off is given here.

Experiments:
Enterobacter cloacae = experiment: Antibacterial activity against Enterobacter cloacae ATCC 35030 at < 100 ug/mL by agar dilution method; type: functional, organism-based
Summary of the method: (§1)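 Agar dilution on 1 mL Mueller-Hinton agar slants. Compounds were serially two-fold diluted in DMSO (final DMSO ≤2%) to give 10–100 µg/mL in the medium. Bacteria were grown on MHA at 35 °C for 24 h, suspended in 0.86% saline at 1.5 × 10^8 cell/mL (0.5 McFarland), and 1 µL was added per slant. Slants were incubated at 35 °C. Drug-free blank included; each assay run three times; MIC recorded.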

Bacillus cereus = experiment: Antibacterial activity against Bacillus cereus ATCC 14579 at < 100 ug/mL by agar dilution method; type: functional; summary of the method: as §1
Mus musculus [1] = experiment: Antinociceptive activity in Swiss mouse assessed as inhibition of acetic acid-induced writhing at 10 mg/kg, ip administered 30 mins before acetic acid challenge measured after 20 mins relative to control; type: functional; conditions: route intraperitoneal
Summary of the method: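 Mice were given 10 mg/kg i.p. in Tween 80/0.9% NaCl (Tween ≤5%) 30 min before i.p. 0.6% acetic acid, at 20–22 °C. Abdominal constrictions plus hind-limb stretching were counted cumulatively over 20 min in individual funnels. Groups of six, randomized and blinded. Inhibition was calculated versus vehicle controls (10 ml/kg i.p.); ANOVA with Dunnett's test.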

Staphylococcus aureus = experiment: Antibacterial activity against Staphylococcus aureus ATCC 6538P at < 100 ug/mL by agar dilution method; type: functional, organism-based; summary of the method: as §1
Escherichia coli = experiment: Antibacterial activity against Escherichia coli ATCC 11775 at < 100 ug/mL by agar dilution method; type: functional, organism-based; summary of the method: as §1
Salmonella typhimurium = experiment: Antibacterial activity against Salmonella Typhimurium ATCC 14028 at < 100 ug/mL by agar dilution method; type: functional, organism-based; conditions: Salmonella enterica subsp. enterica serovar Typhimurium; summary of the method: as §1
Bacillus subtilis = experiment: Antibacterial activity against Bacillus subtilis ATCC 23858 at < 100 ug/mL by agar dilution method; type: functional, organism-based; summary of the method: as §1
Streptococcus agalactiae = experiment: Antibacterial activity against Streptococcus agalactiae ATCC 13813 at < 100 ug/mL by agar dilution method; type: functional; summary of the method: as §1
Pseudomonas aeruginosa = experiment: Antibacterial activity against Pseudomonas aeruginosa ATCC 27853 at < 100 ug/mL by agar dilution method; type: functional, organism-based; summary of the method: as §1
[2] = tested on: Staphylococcus saprophyticus; experiment: Antibacterial activity against Staphylococcus saprophyticus ATCC 35552 at < 100 ug/mL by agar dilution method; type: functional, organism-based; summary of the method: as §1
Proteus mirabilis = experiment: Antibacterial activity against Proteus mirabilis ATCC 25933 at < 100 ug/mL by agar dilution method; type: functional, organism-based; summary of the method: as §1
[3] = Toxicity in Artemia salina assessed as mortality after 24 hrs; type: organism-based; conditions: in vivo
Summary of the method: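 Artemia salina hatched at pH 9.0 (Na2CO3), 25 °C, strong aeration, continuous light (2000 Lux). Phototropic nauplii were collected about 12 h after hatching, and groups of 10 were exposed per well to various compound concentrations for 24 h. Survivors were counted and % deaths calculated.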

Mus musculus [4] = experiment: Antinociceptive activity in Swiss mouse assessed as inhibition of acetic acid-induced abdominal contraction at 0.1 to 100 mg/kg, ip administered 30 mins before acetic acid challenge measured after 20 mins relative to control; type: functional, Abdominal cavity; conditions: dose mg/kg 0.1-100; route intraperitoneal
Summary of the method: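 Writhing dose-response in mice: compounds at 0.1–10 mg/kg and standard drugs at 10–100 mg/kg, i.p. in Tween 80/saline, 30 min before i.p. 0.6% acetic acid. Constrictions and stretches were counted for 20 min at 20–22 °C, with six to eight animals per group. ID50 (dose halving the response versus control) was given as geometric mean with 95% confidence limits.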

Aspergillus fumigatus = experiment: Antifungal activity against Aspergillus fumigatus ATCC 26934 by agar dilution method; type: functional
Summary of the method: (§2)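 Filamentous fungi (hyalohyphomycetes, dermatophytes) were grown on SDA. Spore suspensions were set to 1.0–5.0 × 10^6 spores/mL by hemocytometer count. 1 µL was inoculated onto 1 mL SDA slants holding compound at 10–100 µg/mL (two-fold DMSO dilutions, final DMSO ≤2%), then incubated at 28–30 °C. Drug-free blank and ketoconazole control included; repeated three times; MIC determined.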

Cryptococcus neoformans = experiment: Antifungal activity against Cryptococcus neoformans ATCC 32264 by agar dilution method; type: functional
Summary of the method: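 Yeasts were grown on Sabouraud dextrose agar and adjusted to 1.0–5.0 × 10^6 cell/mL (0.5 McFarland). Agar dilution used 1 mL SDA slants holding two-fold DMSO dilutions of compound at 10–100 µg/mL, with final DMSO ≤2%. 1 µL of inoculum was added per slant, then incubated at 35 °C. Drug-free blank and ketoconazole positive control included; triplicate runs; MIC read.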

Nannizzia gypsea = experiment: Antifungal activity against Microsporum gypseum C115 by agar dilution method; type: functional; summary of the method: as §2
Rhizopus = experiment: Antifungal activity against Rhizopus CL35 by agar dilution method; type: functional; summary of the method: as §2
[5] = tested on: Trichophyton mentagrophytes; experiment: Antifungal activity against Trichophyton mentagrophytes ATCC 9972 by agar dilution method; type: functional; summary of the method: as §2
Trichophyton rubrum = experiment: Antifungal activity against Trichophyton rubrum C137 by agar dilution method; type: functional; summary of the method: as §2

SMILES	Activity (Enterobacter cloacae)	Activity (Bacillus cereus)	inhibition in vivo at 10 mg/kg (Mus musculus [1])	Activity (Staphylococcus aureus)	Activity (Escherichia coli)	Activity (Salmonella typhimurium)	Activity (Bacillus subtilis)	Activity (Streptococcus agalactiae)	Activity (Pseudomonas aeruginosa)	Activity [2]	Activity (Proteus mirabilis)	LC50 at 24 h [3]	inhibition (INH) (Mus musculus [4])	MIC (Aspergillus fumigatus)	MIC (Cryptococcus neoformans)	MIC (Nannizzia gypsea)	MIC (Rhizopus)	MIC [5]	MIC (Trichophyton rubrum)
Cc1cc(C)cc(NC2=C(Cl)C(=O)N(c3c(C)n(C)n(-c4ccccc4)c3=O)C2=O)c1	inactive	inactive	68.4%	inactive	inactive	inactive	inactive	inactive	inactive	inactive	inactive	> 1000 µg/mL							
COc1cc(NC2=C(Cl)C(=O)N(c3c(C)n(C)n(-c4ccccc4)c3=O)C2=O)cc(OC)c1	inactive	inactive	72%	inactive	inactive	inactive	inactive	inactive	inactive	inactive	inactive	249 µg/mL (≈ 530 µM)							
COc1ccc(NC2=C(Cl)C(=O)N(c3c(C)n(C)n(-c4ccccc4)c3=O)C2=O)cc1	inactive	inactive	31.2%	inactive	inactive	inactive	inactive	inactive	inactive	inactive	inactive	> 1000 µg/mL							
Cc1c(N(C)CS(=O)(=O)[O-])c(=O)n(-c2ccccc2)n1C.[Na+] [DIPYRONE SODIUM]			33%										54%						
CC(=O)N1CCN(c2ccc(OCC3COC(Cn4ccnc4)(c4ccc(Cl)cc4Cl)O3)cc2)CC1 (stereo not given) [KETOCONAZOLE]														7 µg/mL (≈ 13.2 µM)	5 µg/mL (≈ 9.41 µM)	6 µg/mL (≈ 11.3 µM)	15 µg/mL (≈ 28.2 µM)	8 µg/mL (≈ 15.1 µM)	3 µg/mL (≈ 5.65 µM)
Cc1cccc(NC2=C(Cl)C(=O)N(c3c(C)n(C)n(-c4ccccc4)c3=O)C2=O)c1	inactive	inactive	49.7%	inactive	inactive	inactive	inactive	inactive	inactive	inactive	inactive	90.5 µg/mL (≈ 214 µM)							
Cc1c(N2C(=O)C(Cl)=C(N3CCN(c4ccccn4)CC3)C2=O)c(=O)n(-c2ccccc2)n1C	inactive	inactive	77.7%	inactive	inactive	inactive	inactive	inactive	inactive	inactive	inactive	> 1000 µg/mL							
Cc1ccc(NC2=C(Cl)C(=O)N(c3c(C)n(C)n(-c4ccccc4)c3=O)C2=O)cc1	inactive	inactive	33.6%	inactive	inactive	inactive	inactive	inactive	inactive	inactive	inactive	> 1000 µg/mL							
